ChEMBL document CHEMBL1132419 (J Med Chem, 1999)

Columns and labels:
[1] = system: Plasmodium falciparum; test: Antimalarial activity against chloroquine-sensitive Plasmodium falciparum NF54; type: functional, organism-based
[2] = system: Mus musculus; test: In vivo antimalarial activity against Plasmodium berghei N on subcutaneous administration.; type: functional; details: sc
Procedure, shortened: (§1)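 Mice, 5 per dose group, given 1, 3, 10 or 30 mg/kg once daily for 4 days by the route stated; ED values derived from the four-dose series.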

[3] = system: Mus musculus; test: In vivo antimalarial activity against Plasmodium berghei N on oral administration.; type: functional; procedure, shortened: as §1
[4] = system: Plasmodium berghei; test: Antimalarial activity against Plasmodium berghei N; details: Mus musculus

Row | SMILES | IC50 [1] | ED90 [2] | also measured
1 | CSc1ccc(C#[C][Al]([CH3])[CH2][C@@H]2O[C@@H]3O[C@]4(C)CC[C@H]5[C@H](C)CC[C@@H]([C@H]2C)[C@@]35OO4)cc1 | 8.4 nM | – | –
2 | C[C@H]1[C@H]([CH2][Al]([CH3])[C]#Cc2ccc(F)cc2)O[C@@H]2O[C@]3(C)CC[C@H]4[C@H](C)CC[C@@H]1[C@@]24OO3 | 8.3 nM | – | –
3 | C[C@H]1[C@H](c2ccco2)O[C@@H]2OC3(C)CC[C@H]4[C@H](C)CC[C@@H]1[C@@]24OO3 (single isomer, unassigned) | 1.4 nM | 2 mg/kg | ED90 [3]: 24 mg/kg
4 | C[C@H]1[C@H](c2ccc(C(C)(C)C)o2)O[C@@H]2OC3(C)CC[C@H]4[C@H](C)CC[C@@H]1[C@@]24OO3 (single isomer, unassigned) | 10 nM | – | –
5 | COc1cc(OC)c([C@@H]2O[C@@H]3OC4(C)CC[C@H]5[C@H](C)CC[C@@H]([C@H]2C)[C@@]35OO4)c(OC)c1 (single isomer, unassigned) | 7.8 nM | – | –
6 | CCc1ccc([C@@H]2O[C@@H]3OC4(C)CC[C@H]5[C@H](C)CC[C@@H]([C@H]2C)[C@@]35OO4)o1 (single isomer, unassigned) | 8.6 nM | – | –
7 | C[C@H]1[C@H](c2cccs2)O[C@@H]2OC3(C)CC[C@H]4[C@H](C)CC[C@@H]1[C@@]24OO3 (single isomer, unassigned) | 5.1 nM | – | –
8 | C[C@H]1[C@H](c2cccn2Cc2ccco2)O[C@@H]2OC3(C)CC[C@H]4[C@H](C)CC[C@@H]1[C@@]24OO3 (single isomer, unassigned) | 9.4 nM | – | –
9 | C[C@H]1[C@H](c2cccn2Cc2ccccc2)O[C@@H]2OC3(C)CC[C@H]4[C@H](C)CC[C@@H]1[C@@]24OO3 (single isomer, unassigned) | 16 nM | – | –
10 | C[C@H]1[C@H](c2cccn2C)O[C@@H]2OC3(C)CC[C@H]4[C@H](C)CC[C@@H]1[C@@]24OO3 (single isomer, unassigned) | 4.6 nM | 1.2 mg/kg | ED50 [2]: 0.7 mg/kg; ED90 [3]: 8.5 mg/kg
11 | C[C@H]1[C@H](c2cn(C)c3ccccc23)O[C@@H]2OC3(C)CC[C@H]4[C@H](C)CC[C@@H]1[C@@]24OO3 (single isomer, unassigned) | 4 nM | – | –
12 | CCOC(=O)Cn1cccc1[C@@H]1O[C@@H]2OC3(C)CC[C@H]4[C@H](C)CC[C@@H]([C@H]1C)[C@@]24OO3 (single isomer, unassigned) | 9.1 nM | – | –
13 | C=CCOc1ccc([C@@H]2O[C@@H]3OC4(C)CC[C@H]5[C@H](C)CC[C@@H]([C@H]2C)[C@@]35OO4)c(OCC=C)c1 (single isomer, unassigned) | 6.6 nM | – | –
14 | COc1ccc2cc([C@@H]3O[C@@H]4OC5(C)CC[C@H]6[C@H](C)CC[C@@H]([C@H]3C)[C@@]46OO5)c(OC)cc2c1 (single isomer, unassigned) | 9 nM | – | –
15 | Cc1ccc([C@@H]2O[C@@H]3OC4(C)CC[C@H]5[C@H](C)CC[C@@H]([C@H]2C)[C@@]35OO4)o1 (single isomer, unassigned) | 5.2 nM | 2 mg/kg | ED50 [2]: 0.9 mg/kg; ED50 [3]: 15.5 mg/kg; ED90 [3]: 43 mg/kg
16 | COc1ccc([C@@H]2O[C@@H]3OC4(C)CC[C@H]5[C@H](C)CC[C@@H]([C@H]2C)[C@@]35OO4)c(OC)c1 (single isomer, unassigned) | 4.2 nM | – | –
17 | C[C@@H]1CC[C@H]2[C@@H](C)C(=O)O[C@@H]3O[C@@]4(C)CC[C@@H]1[C@]32OO4 [ARTEMISININ] | – | 8.5 mg/kg | ED50 [2]: 3 mg/kg
18 | CCO[C@H]1O[C@@H]2O[C@@]3(C)CC[C@H]4[C@H](C)CC[C@@H]([C@H]1C)[C@@]24OO3 [ARTEMOTIL] | – | 0.5 mg/kg | ED50 [2]: 0.3 mg/kg; ED50 [4]: 0.3 mg/kg
19 | CCN(CC)CCCC(C)Nc1ccnc2cc(Cl)ccc12 (stereo unspecified) [CHLOROQUINE] | – | 3.1 mg/kg | –
